CSC inhib: cancer stem cell inhibition | cancer stem cell-like cells viability, luminescence | inhibition, % at 7.5 µM | actives 1.1% (n = 300,000) | AID 2717; in the data active means inhibition above about 75%; inconclusive means no clear call, values can overlap the other calls; tested in HMLE shEcad cells
PglD DTNB: PglD (C. jejuni) enzyme inhibition; purified PglD enzyme, DTNB colorimetric CoA detection; inhibition, % at 12.5 µM; actives 0.098% (n = 360,000); AID 602405; in the data active means inhibition above about 16%, passing the limit was not always enough; inconclusive means no clear call, values can overlap the other calls
FN deposition inh: fibronectin deposition inhibition; actives 0.086% (n = 350,000); inhibition, % at 12.6 µM; AID 743247; AH1F fibroblasts, Alexa488-fibronectin deposition fluorescence, overnight;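 active means mean inhibition across replicates of 30% or more, regardless of how many single replicates reach that level; inconclusive means mean under 30% yet at least half of replicates reach 30%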
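Material – AH1F fibroblast monolayer, labelled fibronectin deposition · Reagent – labelled fibronectin 24 nM · Timing – 1 h adhesion, overnight exposure · Measured by – fluorescence at 485 nm excitation, 525 nm emission · Read-out – inhibition of fibronectin deposition signal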
Rtt109 Vps75: inhibitors of Candida albicans Rtt109/Vps75 histone acetyltransferase | Q5AAJ8 | purified Rtt109/Vps75, ThioGlo CoA-SH fluorescence, 4 h | inhibition, % at 34.9 µM | actives 0.16% (n = 330,000) | AID 540336;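 active means inhibition of at least 50% in every replicate; inconclusive means best replicate reaches 50% inhibition but some replicates fall short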
Target sequence (Q5AAJ8 whole entry, looked up): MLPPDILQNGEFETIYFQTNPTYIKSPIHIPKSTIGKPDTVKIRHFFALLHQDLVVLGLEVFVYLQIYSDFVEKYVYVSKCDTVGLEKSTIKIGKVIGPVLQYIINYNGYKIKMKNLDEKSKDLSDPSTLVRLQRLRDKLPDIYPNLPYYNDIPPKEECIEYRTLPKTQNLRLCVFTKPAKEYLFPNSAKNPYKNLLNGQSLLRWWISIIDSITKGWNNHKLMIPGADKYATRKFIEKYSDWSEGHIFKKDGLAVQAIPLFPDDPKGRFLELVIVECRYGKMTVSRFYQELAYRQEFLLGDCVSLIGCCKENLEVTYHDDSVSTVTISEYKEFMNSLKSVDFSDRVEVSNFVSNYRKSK
SKKanGAS inh: SKKanGAS growth inhibition; S. pyogenes SKKanGAS, kanamycin growth, BacTiter-Glo, 6 h; actives 1.3% (n = 300,000); inhibition, % at 7.5 µM; AID 1662;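 active means mean replicate score, as percent of positive control median, at least 50; inconclusive means mean below 50 but one replicate at or above 50; inactive means mean and every replicate below 50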;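 further: strain carries kanamycin resistance gene driven by streptokinase promoter and grows in 40 µg/ml kanamycin; loss of luminescence reflects streptokinase promoter inhibition or plain growth inhibition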
PfHsp90 yeast 2: inhibits growth of yeast expressing Plasmodium falciparum Hsp90 | S. cerevisiae expressing PfHsp90, BacTiter-Glo ATP, 48 h; yeast lacking PDR1 and PDR3 efflux regulators | inhibition, % at 9.4 µM | actives 0.32% (n = 310,000);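 active means every replicate shows inhibition above about 80%, whatever the replicate mean, limit read from the data; inconclusive means mean inhibition reaches the set limit but some replicate falls short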
Large screens that a line does not name were inactive. A selection: hits, their analogues and other compounds. The true share with any hit is near 1.7%.

O=C(CN1C(=O)S/C(=C\C=C\c2ccccc2)C1=O)Nc1cccc(O)c1	CSC inhib 93
COc1ccc(NC(=O)c2cc(-c3ccccc3OC)on2)cc1	CSC inhib 80 (no result: FN deposition inh, PfHsp90 yeast 2)
COc1ccc(NC(=O)N(C)C[C@@H]2Oc3c(cccc3N(C)C)C(=O)N([C@H](C)CO)C[C@@H]2C)cc1	none (no result: CSC inhib, FN deposition inh, Rtt109 Vps75, SKKanGAS inh, PfHsp90 yeast 2)
C[C@@H]1C(=O)N[C@@H](c2ccccc2)CC=CC[C@H](C)Oc2ccccc2C(=O)N1C (mixture of isomers)	none (no result: CSC inhib, PglD DTNB, Rtt109 Vps75, SKKanGAS inh, PfHsp90 yeast 2)
N#C/C(=N\Nc1ccc(S(=O)(=O)N2CCCCCC2)cc1)C(N)=S	SKKanGAS inh 114 (no result: PglD DTNB)
O=C(Nc1nc(-c2nc3ccccc3s2)cs1)C1COc2ccccc2O1 (stereo not drawn)	SKKanGAS inh 75.8
COc1cccc(-c2ccc([C@H]3[C@@H](CO)N4C(=O)CN(C(=O)C5CCC5)C[C@@H]34)cc2)c1	none (no result: CSC inhib, PglD DTNB, Rtt109 Vps75, SKKanGAS inh, PfHsp90 yeast 2)
CC(Oc1ccccc1)C(=O)NC1C(=O)N2C1SC(C)(C)C2C(=O)O (stereo not drawn)	SKKanGAS inh 106 (no result: PglD DTNB)
C[C@H](CO)N1C[C@H](C)[C@H](CN(C)S(=O)(=O)c2cn(C)cn2)Oc2ccc(NC(=O)NC3CCCCC3)cc2C1=O	none (no result: CSC inhib, FN deposition inh, Rtt109 Vps75, SKKanGAS inh, PfHsp90 yeast 2)
CCOC(=O)c1c(NC(C)=O)sc2c1CCC(C=O)=C2Sc1ccccc1	CSC inhib 89 (no result: FN deposition inh)
O=C(CN1c2ccccc2Sc2ccccc21)NNC(=S)Nc1ccc(Cl)cc1	SKKanGAS inh 89
CCCCN(CC)Cc1ccc(CNC(=O)Nc2ccc(Cl)cc2)o1	FN deposition inh 31 (no result: PglD DTNB)
CCS(=O)(=O)Nc1ccc2c(c1)C(=O)N(C)C[C@@H](OC)[C@@H](C)CN(CCC(F)(F)F)[C@H](C)CO2	none (no result: CSC inhib, Rtt109 Vps75, SKKanGAS inh, PfHsp90 yeast 2)
COc1ccc(/C=N/NC(=O)CCSc2nc3ccccc3s2)cc1OC	none
C[C@H]1CN([C@@H](C)CO)C(=O)c2cc(NS(=O)(=O)c3ccccc3)ccc2O[C@H]1CN(C)S(=O)(=O)c1cccs1	none (no result: CSC inhib, FN deposition inh, Rtt109 Vps75, SKKanGAS inh, PfHsp90 yeast 2)
O=S1c2ccccc2Oc2ccccc21	none (no result: CSC inhib, PglD DTNB, SKKanGAS inh)
CCCCn1c(NC(=O)C2CCCCC2)nc2ccccc21	SKKanGAS inh 96.6 (no result: PglD DTNB, FN deposition inh)
CCC(=O)Nc1ccc(Nc2nc(C)c([N+](=O)[O-])c(Nc3ccc(NC(=O)CC)cc3)n2)cc1	SKKanGAS inh 66 (no result: PglD DTNB)
Cc1csc2c(N3CCN(C(=O)Nc4ccc(Cl)c(Cl)c4)CC3)ncnc12	SKKanGAS inh 62
COc1ccc(S(=O)(=O)N(C)C[C@@H]2Oc3ccc(NC(=O)C4CCCCC4)cc3CC(=O)N([C@@H](C)CO)C[C@@H]2C)cc1	none (no result: CSC inhib, FN deposition inh, Rtt109 Vps75, SKKanGAS inh, PfHsp90 yeast 2)
CCOC(=O)c1cnc2ccc(OC)cc2c1NCc1ccccc1	none (no result: CSC inhib)
O=C(Nc1cc(C(F)(F)F)ccc1N1CCCCC1)c1ccc(Br)o1	CSC inhib 82
O=C(CN1C(=O)S/C(=C\C=C\c2ccccc2)C1=O)Nc1ccccc1C(=O)O	SKKanGAS inh 70 (no result: PglD DTNB)
CC(C)N1CCc2c(sc(NC(=O)c3ccc([N+](=O)[O-])o3)c2C(N)=O)C1	SKKanGAS inh inconclusive
CCOC(=O)c1ccc(-n2c(C)ccc2C)cc1	none (no result: PglD DTNB)
C[C@@H]1CN([C@@H](C)CO)C(=O)c2cc(NS(=O)(=O)c3ccc(Cl)cc3)ccc2O[C@@H](C)CCCCO[C@H]1CN(C)S(=O)(=O)c1ccccc1	none (no result: CSC inhib, Rtt109 Vps75, SKKanGAS inh, PfHsp90 yeast 2)
O=C(NC1C2CC3CC(C2)CC1C3)C1CC1 (stereo not drawn)	none
C[C@H](CO)N1C[C@H](C)[C@H](CN(C)Cc2ccncc2)Oc2c(NC(=O)Nc3ccccc3)cccc2C1=O	none (no result: CSC inhib, FN deposition inh, Rtt109 Vps75, SKKanGAS inh, PfHsp90 yeast 2)
C[C@H](CO)N1C[C@H](C)[C@@H](CN(C)C(=O)NC2CCCCC2)OCCCC[C@H](C)Oc2ccc(NS(=O)(=O)c3cccs3)cc2C1=O	none (no result: CSC inhib, FN deposition inh, Rtt109 Vps75, SKKanGAS inh, PfHsp90 yeast 2)
CCC(=O)N1C[C@@H](C)[C@@H](OC)CN(C)C(=O)c2ccc(NC(=O)c3cnccn3)cc2OC[C@H]1C	none (no result: CSC inhib, Rtt109 Vps75, SKKanGAS inh, PfHsp90 yeast 2)
O=c1c2c([N+](=O)[O-])cc([N+](=O)[O-])cc2sn1Cc1ccccc1	SKKanGAS inh 85
CCCc1ccc(-c2cc(C(=O)N/N=C/c3ccc([N+](=O)[O-])o3)c3ccccc3n2)cc1	SKKanGAS inh 96.5 (no result: FN deposition inh)
O=C(Oc1ccc(N(C(=O)c2ccncc2)S(=O)(=O)c2ccc(Cl)cc2)cc1)c1ccncc1	PfHsp90 yeast 2 inconclusive
COc1ccc(N(C(=O)c2ccncc2)S(=O)(=O)c2ccc(Cl)cc2)cc1	PfHsp90 yeast 2 97 (no result: CSC inhib, FN deposition inh)
Cc1cccc(C)c1Oc1nc(-c2ccccc2)ncc1S(=O)(=O)c1ccccc1	SKKanGAS inh 51 (no result: PglD DTNB, FN deposition inh)

Source: PubChem BioAssay (Broad Institute)
